Results: ChEMBL document CHEMBL3797202, “Novel Oxindole Sulfonamides and Sulfamides: EPZ031686, the First Orally Bioavailable Small Molecule SMYD3 Inhibitor” (ACS Med Chem Lett, 2016)

What was measured:
[1] = Fraction unbound in CD1 mouse plasma at 1 uM incubated for 16 hrs by LC-MS/MS based equilibrium dialysis method; format: ADME, cell-free
[2] = target: Histone-lysine N-methyltransferase SETDB1 (Homo sapiens) (UniProt Q15047); experiment: Inhibition of SETDB1 (unknown origin) at 10 uM relative to control
[3] = target: Histone-lysine N-methyltransferase, H3 lysine-36 specific (Homo sapiens) (UniProt Q96L73); experiment: Inhibition of NSD1 (unknown origin) at 10 uM relative to control
[4] = Intrinsic clearance in CD1 mouse liver microsomes at 1 uM incubated for 5 to 45 mins by LC-MS/MS analysis in presence of NADPH; format: ADME; settings: read-out: CLH
Outline: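 Mouse liver microsomal incubations; clearance scaled from microsomal data and reported as a mean value.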

[5] = target: Protein arginine N-methyltransferase 8 (Homo sapiens) (UniProt Q9NR22); experiment: Inhibition of PRMT8 (unknown origin) at 10 uM relative to control
[6] = target: T1, Protein arginine N-methyltransferase 7 (Homo sapiens) (UniProt Q9NVM4); experiment: Inhibition of PRMT7 (unknown origin) at 10 uM relative to control
T1 sequence (whole entry): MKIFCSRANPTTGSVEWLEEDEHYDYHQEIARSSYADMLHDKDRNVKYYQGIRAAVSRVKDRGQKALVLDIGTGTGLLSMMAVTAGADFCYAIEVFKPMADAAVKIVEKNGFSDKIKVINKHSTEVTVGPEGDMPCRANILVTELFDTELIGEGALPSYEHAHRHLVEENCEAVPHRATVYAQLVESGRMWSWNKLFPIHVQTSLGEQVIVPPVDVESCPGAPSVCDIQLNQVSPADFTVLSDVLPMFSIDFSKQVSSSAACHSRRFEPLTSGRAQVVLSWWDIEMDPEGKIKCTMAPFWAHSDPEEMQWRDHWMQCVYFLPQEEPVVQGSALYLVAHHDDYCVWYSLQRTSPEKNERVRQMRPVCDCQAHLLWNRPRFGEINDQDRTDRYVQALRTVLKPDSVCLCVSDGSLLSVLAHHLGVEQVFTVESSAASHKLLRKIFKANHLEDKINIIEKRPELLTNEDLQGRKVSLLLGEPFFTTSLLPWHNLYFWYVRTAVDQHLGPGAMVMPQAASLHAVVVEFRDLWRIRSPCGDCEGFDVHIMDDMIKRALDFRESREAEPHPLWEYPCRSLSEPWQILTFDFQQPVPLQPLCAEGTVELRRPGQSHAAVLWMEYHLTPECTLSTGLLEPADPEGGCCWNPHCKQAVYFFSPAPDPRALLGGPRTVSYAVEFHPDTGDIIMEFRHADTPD

[7] = target: Protein arginine N-methyltransferase 6 (Homo sapiens) (UniProt Q96LA8); experiment: Inhibition of PRMT6 (unknown origin) at 10 uM relative to control
[8] = target: Protein arginine N-methyltransferase 3 (Homo sapiens) (UniProt O60678); experiment: Inhibition of PRMT3 (unknown origin) at 10 uM relative to control
[9] = target: T2, Histone-lysine N-methyltransferase SETD7 (Homo sapiens) (UniProt Q8WTS6); experiment: Inhibition of SETD7 (unknown origin) at 10 uM relative to control
T2 sequence (whole entry): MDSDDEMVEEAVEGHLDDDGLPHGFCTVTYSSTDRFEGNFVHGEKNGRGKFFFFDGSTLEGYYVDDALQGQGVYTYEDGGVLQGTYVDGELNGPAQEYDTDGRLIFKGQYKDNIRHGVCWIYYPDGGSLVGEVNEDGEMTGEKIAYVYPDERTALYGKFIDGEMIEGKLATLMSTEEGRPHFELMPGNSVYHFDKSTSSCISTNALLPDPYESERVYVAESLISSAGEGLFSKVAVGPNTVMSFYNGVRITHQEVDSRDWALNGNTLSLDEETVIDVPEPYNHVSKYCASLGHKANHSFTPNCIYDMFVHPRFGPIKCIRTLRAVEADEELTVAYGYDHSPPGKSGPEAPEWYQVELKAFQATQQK

Chain of Protein arginine N-methyltransferase 8 (Homo sapiens) (Q9NR22 2-394 limits assumed): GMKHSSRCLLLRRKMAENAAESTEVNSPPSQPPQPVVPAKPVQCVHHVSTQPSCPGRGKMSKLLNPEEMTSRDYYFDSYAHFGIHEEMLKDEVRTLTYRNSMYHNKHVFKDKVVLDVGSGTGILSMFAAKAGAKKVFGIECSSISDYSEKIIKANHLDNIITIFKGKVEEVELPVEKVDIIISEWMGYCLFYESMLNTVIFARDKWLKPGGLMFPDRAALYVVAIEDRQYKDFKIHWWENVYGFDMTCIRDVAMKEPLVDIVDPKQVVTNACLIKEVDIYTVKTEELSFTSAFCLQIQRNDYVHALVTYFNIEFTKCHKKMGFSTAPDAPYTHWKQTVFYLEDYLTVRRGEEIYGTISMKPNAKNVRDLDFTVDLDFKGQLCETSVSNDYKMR
Chain of Protein arginine N-methyltransferase 3 (Homo sapiens) (O60678 2-531 limits assumed): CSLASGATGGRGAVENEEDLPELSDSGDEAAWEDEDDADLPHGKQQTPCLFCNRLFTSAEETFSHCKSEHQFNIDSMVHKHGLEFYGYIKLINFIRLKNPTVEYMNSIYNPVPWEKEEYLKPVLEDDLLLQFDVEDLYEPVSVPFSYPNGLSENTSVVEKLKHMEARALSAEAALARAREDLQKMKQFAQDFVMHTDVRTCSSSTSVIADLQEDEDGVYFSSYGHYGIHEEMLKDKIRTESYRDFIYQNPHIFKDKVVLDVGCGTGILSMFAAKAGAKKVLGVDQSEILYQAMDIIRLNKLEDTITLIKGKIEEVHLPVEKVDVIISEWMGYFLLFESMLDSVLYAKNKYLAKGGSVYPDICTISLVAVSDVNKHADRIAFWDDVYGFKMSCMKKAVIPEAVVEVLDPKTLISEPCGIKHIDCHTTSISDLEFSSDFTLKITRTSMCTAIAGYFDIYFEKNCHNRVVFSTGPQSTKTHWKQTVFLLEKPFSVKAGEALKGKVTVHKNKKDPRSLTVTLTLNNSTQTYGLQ
Chain of Protein arginine N-methyltransferase 6 (Homo sapiens) (Q96LA8 whole entry, looked up): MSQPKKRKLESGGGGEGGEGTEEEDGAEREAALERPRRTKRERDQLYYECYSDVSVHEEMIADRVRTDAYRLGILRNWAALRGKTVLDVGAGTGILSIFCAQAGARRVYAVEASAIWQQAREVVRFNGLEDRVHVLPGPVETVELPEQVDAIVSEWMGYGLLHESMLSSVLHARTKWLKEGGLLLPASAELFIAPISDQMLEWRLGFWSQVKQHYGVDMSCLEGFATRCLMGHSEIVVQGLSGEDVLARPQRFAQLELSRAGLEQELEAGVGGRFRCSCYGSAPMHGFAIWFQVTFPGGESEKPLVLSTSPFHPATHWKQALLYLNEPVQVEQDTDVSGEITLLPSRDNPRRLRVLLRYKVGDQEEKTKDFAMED
Chain of Histone-lysine N-methyltransferase, H3 lysine-36 specific (Homo sapiens) (Q96L73 whole entry): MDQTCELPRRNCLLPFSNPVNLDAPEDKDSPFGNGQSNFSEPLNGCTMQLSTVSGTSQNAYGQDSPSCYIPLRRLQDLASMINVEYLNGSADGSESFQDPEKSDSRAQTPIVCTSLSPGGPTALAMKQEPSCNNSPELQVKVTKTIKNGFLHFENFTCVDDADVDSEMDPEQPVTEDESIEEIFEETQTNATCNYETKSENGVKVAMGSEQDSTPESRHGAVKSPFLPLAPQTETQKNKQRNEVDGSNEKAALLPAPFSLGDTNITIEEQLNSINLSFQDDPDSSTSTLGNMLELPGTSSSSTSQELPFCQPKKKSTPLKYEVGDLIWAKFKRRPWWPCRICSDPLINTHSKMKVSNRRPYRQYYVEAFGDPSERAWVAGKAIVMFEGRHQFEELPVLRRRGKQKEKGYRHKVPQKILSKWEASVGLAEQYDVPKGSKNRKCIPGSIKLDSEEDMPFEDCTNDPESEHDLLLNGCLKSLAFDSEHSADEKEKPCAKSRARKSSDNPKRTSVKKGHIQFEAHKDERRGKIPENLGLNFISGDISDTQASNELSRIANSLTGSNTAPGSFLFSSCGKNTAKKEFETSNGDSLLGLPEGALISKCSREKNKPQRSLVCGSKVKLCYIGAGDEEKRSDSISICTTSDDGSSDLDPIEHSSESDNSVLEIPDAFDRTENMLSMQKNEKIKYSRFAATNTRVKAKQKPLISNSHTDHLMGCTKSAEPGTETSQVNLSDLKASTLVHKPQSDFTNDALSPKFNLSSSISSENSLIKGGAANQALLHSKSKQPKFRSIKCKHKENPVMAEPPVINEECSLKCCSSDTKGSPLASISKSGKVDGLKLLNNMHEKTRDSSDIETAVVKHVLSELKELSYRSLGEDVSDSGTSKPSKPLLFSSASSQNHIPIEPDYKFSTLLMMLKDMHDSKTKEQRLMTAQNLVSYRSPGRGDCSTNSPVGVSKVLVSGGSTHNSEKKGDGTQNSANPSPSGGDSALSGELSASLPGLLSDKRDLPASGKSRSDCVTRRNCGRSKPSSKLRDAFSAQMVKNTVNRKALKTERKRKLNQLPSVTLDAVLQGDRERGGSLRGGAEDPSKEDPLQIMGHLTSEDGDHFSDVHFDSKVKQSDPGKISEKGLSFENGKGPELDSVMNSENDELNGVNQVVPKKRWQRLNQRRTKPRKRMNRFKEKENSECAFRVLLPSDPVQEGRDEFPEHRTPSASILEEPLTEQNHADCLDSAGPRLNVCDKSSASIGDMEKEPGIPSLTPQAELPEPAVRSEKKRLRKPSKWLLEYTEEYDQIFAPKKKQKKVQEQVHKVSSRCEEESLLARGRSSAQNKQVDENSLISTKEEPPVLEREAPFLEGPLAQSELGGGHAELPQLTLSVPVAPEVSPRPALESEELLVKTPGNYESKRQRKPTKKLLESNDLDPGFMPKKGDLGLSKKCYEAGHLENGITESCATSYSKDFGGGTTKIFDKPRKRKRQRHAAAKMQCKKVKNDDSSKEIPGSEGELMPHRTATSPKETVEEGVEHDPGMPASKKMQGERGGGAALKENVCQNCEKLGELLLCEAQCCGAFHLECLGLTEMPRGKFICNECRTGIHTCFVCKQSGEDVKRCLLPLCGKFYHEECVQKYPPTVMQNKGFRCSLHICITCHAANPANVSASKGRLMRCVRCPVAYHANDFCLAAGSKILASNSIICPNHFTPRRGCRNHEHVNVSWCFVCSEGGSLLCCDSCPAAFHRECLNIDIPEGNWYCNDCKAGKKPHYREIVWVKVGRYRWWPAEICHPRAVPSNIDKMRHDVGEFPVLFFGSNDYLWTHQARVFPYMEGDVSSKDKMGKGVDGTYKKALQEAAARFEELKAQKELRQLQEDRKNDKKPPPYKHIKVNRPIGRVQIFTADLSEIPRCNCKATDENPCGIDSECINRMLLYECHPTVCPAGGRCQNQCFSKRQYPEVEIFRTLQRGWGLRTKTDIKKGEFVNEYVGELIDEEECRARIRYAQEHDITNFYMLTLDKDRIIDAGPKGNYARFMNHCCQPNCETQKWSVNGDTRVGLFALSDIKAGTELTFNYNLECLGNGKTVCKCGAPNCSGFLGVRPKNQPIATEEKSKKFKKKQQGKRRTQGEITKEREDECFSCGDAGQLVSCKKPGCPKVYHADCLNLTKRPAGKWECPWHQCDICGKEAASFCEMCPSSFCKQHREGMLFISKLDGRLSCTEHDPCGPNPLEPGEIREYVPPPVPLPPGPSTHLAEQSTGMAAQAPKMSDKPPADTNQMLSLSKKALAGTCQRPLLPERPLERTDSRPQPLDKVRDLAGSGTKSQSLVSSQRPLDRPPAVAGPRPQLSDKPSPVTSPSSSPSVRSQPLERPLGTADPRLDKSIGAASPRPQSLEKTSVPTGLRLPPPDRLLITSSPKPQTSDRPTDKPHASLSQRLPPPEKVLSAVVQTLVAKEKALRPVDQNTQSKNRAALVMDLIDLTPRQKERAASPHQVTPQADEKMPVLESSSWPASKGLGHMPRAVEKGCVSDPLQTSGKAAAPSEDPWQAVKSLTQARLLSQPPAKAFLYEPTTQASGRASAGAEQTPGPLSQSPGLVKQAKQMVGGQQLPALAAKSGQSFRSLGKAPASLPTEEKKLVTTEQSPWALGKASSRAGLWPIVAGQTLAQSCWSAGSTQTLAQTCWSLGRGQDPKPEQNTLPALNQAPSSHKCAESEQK

| SMILES | fraction unbound at 16 h, 1 µM [1] | inhibition [2] | inhibition [3] | CLint scaled at 1 µM [4] | inhibition [5] | inhibition [6] | inhibition [7] | inhibition [8] | inhibition [9] |
| --- | --- | --- | --- | --- | --- | --- | --- | --- | --- |
| O=C1Cc2cc(C(=O)N[C@H]3C[C@H]4CC[C@@H](C3)N4S(=O)(=O)N3CCC(NCc4ccccc4)CC3)c(Cl)cc2N1 | 0.32 | < 30% | < 30% | 34 mL/min/kg | < 30% | < 30% | < 30% | < 30% | < 30% |
| O=C1Cc2cc(C(=O)N[C@H]3C[C@H]4CC[C@@H](C3)N4S(=O)(=O)CC3CCN(CCCC(F)(F)F)CC3)c(Cl)cc2N1 | 0.53 | < 30% | < 30% | 24 mL/min/kg | < 30% | < 30% | < 30% | < 30% | < 30% |
